Measured values from ChEMBL document CHEMBL4823251, “Structure-Based Exploration of Selectivity for ATM Inhibitors in Huntington's Disease” (J Med Chem, 2021).
≈ marks a conversion by molar mass, not a printed value.

How the values were obtained:
[1] = molecular target: T1, Serine-protein kinase ATM (Homo sapiens, UniProt Q13315); assay: Inhibition of full length recombinant FLAG-tagged human ATM assessed as decrease in p53 S15 phosphorylation using full length myc-tagged p53 as substrate incubated for 30 mins in presence of ATP by ELISA
T1 sequence (Q13315 whole entry): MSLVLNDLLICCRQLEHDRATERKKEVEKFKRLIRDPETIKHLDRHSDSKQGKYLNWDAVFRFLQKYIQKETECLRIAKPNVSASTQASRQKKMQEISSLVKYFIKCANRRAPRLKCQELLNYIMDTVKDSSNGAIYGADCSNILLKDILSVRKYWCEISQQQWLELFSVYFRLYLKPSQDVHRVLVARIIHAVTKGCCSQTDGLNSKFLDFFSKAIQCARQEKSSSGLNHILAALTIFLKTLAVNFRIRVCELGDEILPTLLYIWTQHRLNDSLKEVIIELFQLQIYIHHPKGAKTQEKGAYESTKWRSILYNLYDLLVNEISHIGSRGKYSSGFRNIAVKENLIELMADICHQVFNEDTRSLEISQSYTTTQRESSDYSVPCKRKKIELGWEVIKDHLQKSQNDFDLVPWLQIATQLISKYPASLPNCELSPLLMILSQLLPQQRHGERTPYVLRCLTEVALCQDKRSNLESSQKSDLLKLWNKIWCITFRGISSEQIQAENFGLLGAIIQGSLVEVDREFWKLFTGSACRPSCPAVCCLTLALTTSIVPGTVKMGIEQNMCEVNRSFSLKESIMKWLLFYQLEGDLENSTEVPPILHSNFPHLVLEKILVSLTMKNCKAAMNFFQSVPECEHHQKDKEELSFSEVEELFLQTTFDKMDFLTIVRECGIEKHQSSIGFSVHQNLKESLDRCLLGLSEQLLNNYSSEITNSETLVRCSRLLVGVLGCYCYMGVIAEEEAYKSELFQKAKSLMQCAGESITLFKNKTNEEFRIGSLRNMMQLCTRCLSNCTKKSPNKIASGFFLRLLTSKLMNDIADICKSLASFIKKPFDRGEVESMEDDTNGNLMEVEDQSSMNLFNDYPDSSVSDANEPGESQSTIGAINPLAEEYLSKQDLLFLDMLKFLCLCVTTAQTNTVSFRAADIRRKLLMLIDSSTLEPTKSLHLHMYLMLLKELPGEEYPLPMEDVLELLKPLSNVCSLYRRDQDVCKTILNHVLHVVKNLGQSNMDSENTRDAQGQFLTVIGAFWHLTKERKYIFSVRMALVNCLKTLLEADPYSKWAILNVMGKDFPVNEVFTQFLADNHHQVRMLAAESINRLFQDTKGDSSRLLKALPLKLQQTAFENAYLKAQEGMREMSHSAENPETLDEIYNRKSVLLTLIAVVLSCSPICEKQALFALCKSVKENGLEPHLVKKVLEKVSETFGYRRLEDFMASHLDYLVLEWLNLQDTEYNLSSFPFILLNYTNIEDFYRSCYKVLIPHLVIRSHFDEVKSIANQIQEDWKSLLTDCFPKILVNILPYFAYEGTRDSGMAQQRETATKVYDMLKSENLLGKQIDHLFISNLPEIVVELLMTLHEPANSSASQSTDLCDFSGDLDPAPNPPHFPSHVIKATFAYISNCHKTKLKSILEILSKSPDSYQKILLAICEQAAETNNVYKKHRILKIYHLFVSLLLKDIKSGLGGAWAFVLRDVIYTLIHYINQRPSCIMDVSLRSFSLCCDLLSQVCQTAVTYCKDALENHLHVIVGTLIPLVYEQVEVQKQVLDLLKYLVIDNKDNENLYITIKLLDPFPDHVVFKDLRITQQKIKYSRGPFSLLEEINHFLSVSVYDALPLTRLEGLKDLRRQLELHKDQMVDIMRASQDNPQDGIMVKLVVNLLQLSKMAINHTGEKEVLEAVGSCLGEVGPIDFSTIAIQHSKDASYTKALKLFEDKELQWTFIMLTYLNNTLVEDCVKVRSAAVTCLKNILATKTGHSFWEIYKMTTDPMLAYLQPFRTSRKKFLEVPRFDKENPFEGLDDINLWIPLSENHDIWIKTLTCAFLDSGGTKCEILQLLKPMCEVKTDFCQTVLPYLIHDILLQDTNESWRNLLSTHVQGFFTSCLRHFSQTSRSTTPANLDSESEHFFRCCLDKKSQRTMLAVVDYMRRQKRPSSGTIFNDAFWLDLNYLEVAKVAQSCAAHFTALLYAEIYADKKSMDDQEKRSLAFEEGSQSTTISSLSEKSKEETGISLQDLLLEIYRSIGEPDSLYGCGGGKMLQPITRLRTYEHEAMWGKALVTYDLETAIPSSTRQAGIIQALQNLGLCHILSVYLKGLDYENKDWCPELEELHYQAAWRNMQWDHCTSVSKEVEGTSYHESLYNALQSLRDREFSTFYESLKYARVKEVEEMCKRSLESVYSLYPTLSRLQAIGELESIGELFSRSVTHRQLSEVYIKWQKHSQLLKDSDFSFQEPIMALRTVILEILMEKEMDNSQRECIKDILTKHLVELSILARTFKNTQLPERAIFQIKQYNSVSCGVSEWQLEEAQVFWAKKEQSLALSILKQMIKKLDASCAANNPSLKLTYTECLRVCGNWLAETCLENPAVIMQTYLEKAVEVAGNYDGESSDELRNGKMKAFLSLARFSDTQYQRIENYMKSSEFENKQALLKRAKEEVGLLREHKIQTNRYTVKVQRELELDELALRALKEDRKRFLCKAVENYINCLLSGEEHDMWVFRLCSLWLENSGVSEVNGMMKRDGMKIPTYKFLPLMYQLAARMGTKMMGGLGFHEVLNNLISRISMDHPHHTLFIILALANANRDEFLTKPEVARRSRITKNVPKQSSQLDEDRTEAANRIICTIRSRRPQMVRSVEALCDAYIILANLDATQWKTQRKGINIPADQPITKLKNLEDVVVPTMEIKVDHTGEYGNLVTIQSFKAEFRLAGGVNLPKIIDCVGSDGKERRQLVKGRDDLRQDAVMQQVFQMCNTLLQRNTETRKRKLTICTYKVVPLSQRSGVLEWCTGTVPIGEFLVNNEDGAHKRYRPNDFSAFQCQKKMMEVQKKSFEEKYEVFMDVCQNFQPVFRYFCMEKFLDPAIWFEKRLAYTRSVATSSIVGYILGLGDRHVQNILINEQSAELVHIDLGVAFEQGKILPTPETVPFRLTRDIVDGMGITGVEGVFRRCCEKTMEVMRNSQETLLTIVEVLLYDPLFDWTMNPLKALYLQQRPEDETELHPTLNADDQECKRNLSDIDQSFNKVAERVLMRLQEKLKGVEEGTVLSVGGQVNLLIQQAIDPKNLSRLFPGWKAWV
Procedure, shortened: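 Buffer was 25 mM HEPES pH 7.5 with MgCl₂, MnCl₂, Brij-35, glycerol, BSA and DTT (0.1% DMSO); reaction ran 30 min at 20 °C and was stopped with 70 mM EDTA. Product captured on anti-myc-coated plates and detected with anti-p53 pS15, HRP secondary and TMB, absorbance at 450 nm.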

[2] = molecular target: T1, Serine-protein kinase ATM; assay: Inhibition of ATM in human U2OS cells assessed as reduction in etoposide-stimulated KAP1 phosphorylation incubated for 60 mins by immunoreactivity assay; format: cell-based
Procedure, shortened: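 U2OS cells plated overnight at 6k cells/well (37 °C, 5% CO₂), then treated with compound titrations (0.3% DMSO) plus 100 μM etoposide for 60 min. Cells fixed in cold methanol and stained for phospho-KAP1 and total KAP1 using IRDye secondaries on a LI-COR Odyssey. IC50 is the mean of at least two experiments.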

[3] = Kinetic solubility of the compound in pH 7.4 PBS buffer incubated for 2 hrs using orbital shaker by LC-UV mass spectrometry; format: physicochemical; conditions: read-out: Kinetic_solubility
Procedure, shortened: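 Shaken on an orbital shaker for 2 h at room temperature, then filtered. Filtrate analysed by LC-UV with MS confirmation, calibrated against 200 μM and 10 μM DMSO dilutions.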

[4] = molecular target: Phosphatidylinositol 3-kinase catalytic subunit type 3 (Homo sapiens, UniProt Q8NEB9); assay: Inhibition of full length recombinant GST-tagged human VPS34 expressed in baculovirus expression system using PI/PS as substrate incubated for 60 mins in presence of ATP at Km concentration by luminescence assay
Chain of Phosphatidylinositol 3-kinase catalytic subunit type 3 (Q8NEB9 whole entry): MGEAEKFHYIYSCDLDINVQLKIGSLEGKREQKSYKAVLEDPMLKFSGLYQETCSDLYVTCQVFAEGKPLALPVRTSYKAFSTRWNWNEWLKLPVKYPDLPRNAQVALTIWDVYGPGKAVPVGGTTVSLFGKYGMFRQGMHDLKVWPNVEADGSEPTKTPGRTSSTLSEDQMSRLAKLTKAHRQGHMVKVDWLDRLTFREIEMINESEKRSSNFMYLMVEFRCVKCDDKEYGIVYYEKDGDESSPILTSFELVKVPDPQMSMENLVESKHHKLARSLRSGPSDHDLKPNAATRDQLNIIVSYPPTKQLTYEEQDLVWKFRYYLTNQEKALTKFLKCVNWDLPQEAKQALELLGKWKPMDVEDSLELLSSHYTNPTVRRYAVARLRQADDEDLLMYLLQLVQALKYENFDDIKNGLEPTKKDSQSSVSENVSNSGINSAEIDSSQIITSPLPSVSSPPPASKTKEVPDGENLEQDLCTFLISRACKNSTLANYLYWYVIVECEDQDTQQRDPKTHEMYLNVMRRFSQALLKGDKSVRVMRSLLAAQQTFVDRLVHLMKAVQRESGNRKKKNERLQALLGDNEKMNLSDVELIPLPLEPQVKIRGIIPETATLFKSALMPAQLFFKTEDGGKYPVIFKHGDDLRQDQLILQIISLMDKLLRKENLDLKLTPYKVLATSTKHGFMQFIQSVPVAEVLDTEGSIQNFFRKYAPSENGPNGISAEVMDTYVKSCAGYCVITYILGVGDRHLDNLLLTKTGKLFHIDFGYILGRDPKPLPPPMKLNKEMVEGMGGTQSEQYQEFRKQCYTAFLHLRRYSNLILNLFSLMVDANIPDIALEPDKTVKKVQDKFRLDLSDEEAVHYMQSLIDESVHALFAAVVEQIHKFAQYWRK

[5] = species: Homo sapiens; assay: Selectivity ratio of Ki for full length recombinant GST-tagged VPS34 expressed in baculovirus expression system using PI/PS as substrate incubated for 60 mins in presence of ATP at Km concentration by luminescence assay to Ki for full length recombinant FLAG-tagged human ATM assessed as decrease in p53 S15 phosphorylation using full length myc-tagged p53 as substrate incubated for 30 mins in presence of ATP by ELISA
Procedure, shortened: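 ADP-Glo luminescence read-out. ATM reaction: 0.75 nM enzyme, 25 nM myc-p53, 10 μM ATP, 30 min at 20 °C, p53 S15 phosphorylation by ELISA. Ki values are means of at least two experiments.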

Row | SMILES | Ki [1] [nM] | IC50 [2] [nM] | solubility kinetic at 2 h [3] [µg/mL] | Ki [4] [nM] | Ratio Ki [5]
1 | COc1ccc2c(c1)Cc1cccc(-c3cc(O)nc(N4CCOCC4)n3)c1S2 | 25 | 6700 | 4 (≈ 9.82 µM) | 35 | 1
2 | COc1ccc2c(c1)Cc1cccc(-c3nc(O)cc(N4CCOCC4)n3)c1S2 | > 1600 | > 30000 | 2 (≈ 4.91 µM) | > 5000 | 
3 | COc1ccc2c(c1)Cc1cccc(-c3cc(N4CCOCC4)[nH]c(=O)c3)c1S2 | > 1000 | > 30000 |  |  | 
4 | C[C@@H]1CN(c2cc(N3CCCCC[C@@H]3Cc3ccccc3)[nH]c(=O)c2)CCO1 | 1 | 1600 | 70 (≈ 183 µM) | 1800 | 200
5 | C[C@@H]1CN(c2cc(=O)[nH]c(N3C[C@@H]4C[C@@H]4[C@@H]3Cc3ccccc3)n2)CCO1 | 0.9 |  | < 2 | 1500 | 1700
6 | O=c1cc(N2CCOCC2)cc(N2CCC[C@H]2Cc2ccccc2)[nH]1 | > 900 | > 30000 | > 55 | 630 | > 1
7 | O=c1cc(N2CCOCC2)cc(N2CCC(Cc3ccccc3)C2)[nH]1 (stereo not given) | > 1200 | > 30000 | 5 (≈ 14.7 µM) |  | 
8 | COc1ccc2c(c1)Cc1cccc(-c3cc(N4CCOCC4)cc(OC)n3)c1S2 | > 1600 | > 30000 | < 2 | > 5000 | > 3
9 | O=c1cc(N2CCOCC2)cc(N2CCCC2Cc2ccccc2)[nH]1 (racemic) | 30 | 4000 | > 68 | 49 | 2
10 | Oc1cc(N2CCC[C@@H]2Cc2ccccc2)nc(N2CCOCC2)n1 | 87 | > 30000 | 59 (≈ 173 µM) | 270 | 3
11 | O=c1cc(N2CCOCC2)nc(N2C[C@@H]3C[C@@H]3[C@@H]2Cc2ccccc2)[nH]1 | 0.6 |  | < 2 | 5 | 8
12 | C[C@@H]1CN(c2cc(N3C[C@H]4C[C@H]4[C@@H]3Cc3ccccc3)[nH]c(=O)c2)CCO1 |  |  | 62 (≈ 170 µM) | > 5000 | 
13 | C[C@@H]1CN(c2cc(=O)[nH]c(N3C[C@H]4C[C@H]4[C@@H]3Cc3ccccc3)n2)CCO1 | 2 |  | 48 (≈ 131 µM) | 880 | 490
14 | COc1ccc2c(c1)Cc1cccc(-c3cc(=O)cc(N4CCOCC4)[nH]3)c1S2 | 110 | > 30000 | 3 (≈ 7.38 µM) |  | 
15 | COc1ccc2c(c1)Cc1cccc(-c3cc(N4CCOCC4)nc(O)n3)c1S2 | 160 | > 30000 | < 2 | 3300 | 21
16 | COc1ccc2c(c1)Cc1cccc(-c3cc(N4CCOCC4)cc(=O)n3C)c1S2 | > 1200 | > 30000 | 10 (≈ 23.8 µM) | 910 | > 1
17 | O=c1cc(N2CCOCC2)nc(N2C[C@H]3C[C@H]3[C@@H]2Cc2ccccc2)[nH]1 | 0.2 | 130 | 54 (≈ 153 µM) | 21 | 105
18 | C[C@@H]1CN(c2cc(=O)[nH]c(N3CCCCC[C@@H]3Cc3ccccc3)n2)CCO1 | 1 |  | 11 (≈ 28.8 µM) | 840 | 840
19 | COc1ccc2c(c1)Cc1cccc(-c3cc(N4CCOCC4)cc(=O)[nH]3)c1S2 | 4 | 880 | 14 (≈ 34.4 µM) | 130 | 33
